From ChEMBL document CHEMBL3603803, “Design and synthesis of dithiocarbamate linked β-carboline derivatives: DNA topoisomerase II inhibition with DNA binding and apoptosis inducing ability” (Bioorg Med Chem, 2015)
Calls of active or inactive are those of the source. The calls are words filed in the database; no cut-off is given here.

Experiments:
[1] = test system: A549; assay: Cytotoxicity against human A549 cells after 48 hrs by MTT assay; assay type: functional, cell-based; conditions: A549, 48 h
Summary of the method: (§1)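 Human cancer cell lines (A549 lung, MCF-7 breast, DU-145 prostate, HeLa cervical) exposed to compounds for 48 h; 50% inhibitory concentration derived, average of three individual experiments; doxorubicin reference agent.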

[2] = test system: MCF7; assay: Cytotoxicity against human MCF7 cells after 48 hrs by MTT assay; assay type: functional, cell-based; conditions: MCF7, 48 h; summary of the method: as §1
[3] = test system: DU-145; assay: Cytotoxicity against human DU145 cells after 48 hrs by MTT assay; assay type: functional, cell-based; conditions: DU-145, 48 h; summary of the method: as §1
[4] = test system: HeLa; assay: Cytotoxicity against human HeLa cells after 48 hrs by MTT assay; assay type: functional, cell-based; summary of the method: as §1
[5] = biological target: DNA topoisomerase II (Homo sapiens) (UniProt P11388+Q02880); assay: Interfacial poisoning activity at DNA-topoisomerase 2 (unknown origin) using catenated kDNA as substrate assessed as linear DNA formation at 1 to 100 uM after 30 mins by agarose gel electrophoresis; assay type: protein assay
Summary of the method: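 Catenated DNA incubated with topo II and compound at 1, 10 and 100 µM; gel products scored for linear DNA (poison type) versus nicked circular/relaxed DNA retained in wells (catalytic inhibitor type); etoposide at 1, 10, 100 µM as control.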

| SMILES | IC50 [1] [µM] | IC50 [2] [µM] | IC50 [3] [µM] | IC50 [4] [µM] | Activity [5] |
| --- | --- | --- | --- | --- | --- |
| C=CCSC(=S)NCc1cc2c3ccccc3n(C)c2c(-c2ccc(C(F)(F)F)cc2)n1 | 4.26 | 4.78 | 1.99 | 4.67 | – |
| COc1ccc(-c2nc(CN)cc3c2[nH]c2ccccc23)cc1 | 17.8 | 18.9 | 17.4 | 18.6 | – |
| C=CCSC(=S)NCc1cc2c3ccccc3n(C)c2c(-c2cc(OC)c(OC)c(OC)c2)n1 | 18.1 | 20.6 | 19.4 | 19.9 | – |
| Cn1c2ccccc2c2cc(CN)nc(-c3ccc(C(F)(F)F)cc3)c21 | 19.2 | 11.7 | 7.76 | 15.1 | – |
| Cn1c2ccccc2c2cc(CNC(=S)SCc3ccccc3)nc(-c3ccc(F)cc3)c21 | 6.76 | 2.75 | 4.78 | 3.16 | – |
| COc1cccc2c1C(=O)c1c(O)c3c(c(O)c1C2=O)C[C@@](O)(C(=O)CO)C[C@@H]3O[C@H]1C[C@H](N)[C@H](O)[C@H](C)O1 [DOXORUBICIN] | 1.58 | 0.96 | 1.38 | 2.63 | – |
| COc1cc(-c2nc(CNC(=S)SC)cc3c4ccccc4n(C)c23)cc(OC)c1OC | 12.5 | 15.2 | 6.16 | 16.9 | – |
| Fc1ccc(-c2nc(CNC(=S)SCc3ccccc3)cc3c2[nH]c2ccccc23)cc1 | 39.8 | 7.41 | 3.71 | 3.81 | – |
| NCc1cc2c([nH]c3ccccc32)c(-c2ccc(C(F)(F)F)cc2)n1 | 15.8 | 12 | 9.12 | 15.8 | – |
| C=CCSC(=S)NCc1cc2c([nH]c3ccccc32)c(-c2cc(OC)c(OC)c(OC)c2)n1 | 12.8 | 15.8 | 13.8 | 23.2 | – |
| Cn1c2ccccc2c2cc(CNC(=S)SCc3ccccc3)nc(-c3ccc(C(F)(F)F)cc3)c21 | 5.12 | 4.31 | 2.08 | 4.78 | – |
| COc1cc(-c2nc(CNC(=S)SCc3ccccc3)cc3c2[nH]c2ccccc23)cc(OC)c1OC | 27.5 | 25.8 | 17.3 | 14.5 | – |
| COc1ccc(-c2nc(CN)cc3c4ccccc4n(C)c23)cc1 | 20.1 | 16.6 | 12.8 | 14.8 | – |
| COc1cc([C@@H]2c3cc4c(cc3[C@@H](O[C@@H]3O[C@@H]5CO[C@@H](C)O[C@H]5[C@H](O)[C@H]3O)[C@H]3COC(=O)[C@H]23)OCO4)cc(OC)c1O | – | – | – | – | Active |
| C=CCSC(=S)NCc1cc2c3ccccc3n(C)c2c(-c2ccc(OC)cc2)n1 | 10 | 3.2 | 2.5 | 8.3 | – |
| COc1ccc(-c2nc(CNC(=S)SC)cc3c2[nH]c2ccccc23)cc1 | 7.94 | 8.51 | 1.14 | 7.78 | – |
